The species entered for test [1] is Homo sapiens. The experiment in a line: Selectivity index, ratio of Ki for human adenosine A1 receptor to EC50 for human adenosine A2B receptor.
The species entered for test [2] is Homo sapiens. The test can be described thus: Selectivity index, ratio of Ki for human adenosine A3 receptor to EC50 for human adenosine A2B receptor.
The target in test [3] is T1, Adenosine receptor A2b (Homo sapiens) (UniProt P29275).
T1 sequence (whole entry): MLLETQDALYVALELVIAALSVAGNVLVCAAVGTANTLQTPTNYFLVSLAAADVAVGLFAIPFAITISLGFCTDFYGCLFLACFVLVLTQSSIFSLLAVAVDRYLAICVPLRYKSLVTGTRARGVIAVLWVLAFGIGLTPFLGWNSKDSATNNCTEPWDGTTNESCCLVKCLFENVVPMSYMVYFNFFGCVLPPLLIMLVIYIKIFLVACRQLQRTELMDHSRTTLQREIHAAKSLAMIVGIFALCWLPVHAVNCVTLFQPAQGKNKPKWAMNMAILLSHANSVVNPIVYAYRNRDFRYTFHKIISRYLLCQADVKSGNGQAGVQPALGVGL
The experiment in a line: Agonist activity at human adenosine A2B receptor expressed in CHO cell membranes assessed as induction of cAMP accumulation at 1 uM by AlphaScreen assay relative to NECA. The class given is functional, cell-based. Put shortly:
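Whole adherent hA2B-transfected CHO cells (DMEM/F12, 10% FCS, G418), trypsin-detached, in HBSS with 5 mM HEPES, 0.5 mM Ro 20-1724, 0.1% BSA; test compound at 1 μM alone; cAMP by AlphaScreen; efficacy expressed relative to NECA 1 μM taken as 100%.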

Test [4] addresses T2, Adenosine receptor A1 (Homo sapiens, UniProt P30542).
T2 sequence (P30542 whole entry): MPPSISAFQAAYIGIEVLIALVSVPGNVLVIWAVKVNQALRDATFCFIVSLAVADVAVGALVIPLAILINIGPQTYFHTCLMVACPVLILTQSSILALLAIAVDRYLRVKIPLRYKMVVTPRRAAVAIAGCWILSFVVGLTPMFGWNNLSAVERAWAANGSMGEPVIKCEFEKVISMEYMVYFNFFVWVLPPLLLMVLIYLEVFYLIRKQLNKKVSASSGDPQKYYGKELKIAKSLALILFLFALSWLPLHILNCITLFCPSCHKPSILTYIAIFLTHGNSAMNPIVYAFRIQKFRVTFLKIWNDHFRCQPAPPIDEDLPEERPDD
The experiment in a line: Displacement of [3H]DPCPX from human adenosine A1 receptor expressed in CHO cell membranes after 90 mins by scintillation counting analysis. Put shortly: (§1)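 Hypotonic-lysed (5 mM Tris HCl, 1 mM EDTA, pH 7.4), 40000 g pelleted hA1-CHO membranes, 50 µg protein/100 µl, with 1 nM [3H]DPCPX, 90 min, 25°C, 50 mM Tris HCl pH 7.4; nonspecific with 1 µM DPCPX; GF/B filtration, scintillation. Ki via Cheng–Prusoff, four assays in triplicate; I% at 1 μM.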
Background: Loss of bound radioactivity is the signal in a displacement assay; it reports binding, not function.

The target in test [5] is T3, Adenosine receptor A2a (Homo sapiens, UniProt P29274). The experiment in a line: Displacement of [3H]-ZM241385 from human adenosine A2A receptor expressed in CHO cell membranes after 60 mins by scintillation counting analysis.
For test [6], the target named is T4, Adenosine receptor A2b (Homo sapiens, UniProt P29275).
T4 sequence (P29275 whole entry): T1 sequence (whole entry)
The test can be described thus: Agonist activity at human adenosine A2B receptor expressed in CHO cell membranes assessed as induction of cAMP accumulation by AlphaScreen assay. In kind it is functional, cell-based. Put shortly:
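Intact hA2B-transfected CHO cells, trypsin-detached, stimulated in HBSS/5 mM HEPES/0.5 mM Ro 20-1724/0.1% BSA with compound alone at 1 nM–1 μM; cAMP read by AlphaScreen kit; EC50 from four separate assays each in triplicate, mean ± SEM.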

For test [7], the species on record is Homo sapiens. The test can be described thus: Selectivity index, ratio of Ki for human adenosine A2A receptor to EC50 for human adenosine A2B receptor.
In test [8] the target is T5, Adenosine receptor A3 (Homo sapiens, UniProt P0DMS8).
T5 sequence (P0DMS8 whole entry): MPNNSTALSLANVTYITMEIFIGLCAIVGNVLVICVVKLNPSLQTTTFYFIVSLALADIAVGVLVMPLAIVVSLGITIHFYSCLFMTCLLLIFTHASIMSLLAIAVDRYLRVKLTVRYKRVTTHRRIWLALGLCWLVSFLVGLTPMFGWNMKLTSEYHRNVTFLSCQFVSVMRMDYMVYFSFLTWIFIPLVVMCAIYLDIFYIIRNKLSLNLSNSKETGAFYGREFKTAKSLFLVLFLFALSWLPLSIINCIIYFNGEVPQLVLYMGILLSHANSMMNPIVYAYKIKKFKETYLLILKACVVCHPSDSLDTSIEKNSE
The experiment in a line: Displacement of [125I]-ABMECA from human adenosine A3 receptor expressed in CHO cell membranes after 120 mins by scintillation counting analysis. Put shortly: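 Membranes of hA3-CHO cells, 50 µg protein/100 µl, incubated 120 min at 4°C with 0.5 nM [125I]AB-MECA in 50 mM Tris HCl pH 7.4, 10 mM MgCl2, 1 mM EDTA; 1 µM AB-MECA for nonspecific; filter separation, counted. Ki by Cheng–Prusoff, four assays in triplicate; I% at 1 μM.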

Test [9] deals with T3, Adenosine receptor A2a. The test can be described thus: Displacement of [3H]-ZM241385 from human adenosine A2A receptor expressed in CHO cell membranes at 1 uM after 60 mins by scintillation counting analysis.
In test [10] the target is T6, Adenosine receptor A1 (Homo sapiens) (UniProt P30542).
T6 sequence (whole entry): T2 sequence (P30542 whole entry)
The test can be described thus: Displacement of [3H]DPCPX from human adenosine A1 receptor expressed in CHO cell membranes at 1 uM after 90 mins by scintillation counting analysis. Put shortly: as §1

Each structure is given as a SMILES string.

T3 sequence (P29274 whole entry): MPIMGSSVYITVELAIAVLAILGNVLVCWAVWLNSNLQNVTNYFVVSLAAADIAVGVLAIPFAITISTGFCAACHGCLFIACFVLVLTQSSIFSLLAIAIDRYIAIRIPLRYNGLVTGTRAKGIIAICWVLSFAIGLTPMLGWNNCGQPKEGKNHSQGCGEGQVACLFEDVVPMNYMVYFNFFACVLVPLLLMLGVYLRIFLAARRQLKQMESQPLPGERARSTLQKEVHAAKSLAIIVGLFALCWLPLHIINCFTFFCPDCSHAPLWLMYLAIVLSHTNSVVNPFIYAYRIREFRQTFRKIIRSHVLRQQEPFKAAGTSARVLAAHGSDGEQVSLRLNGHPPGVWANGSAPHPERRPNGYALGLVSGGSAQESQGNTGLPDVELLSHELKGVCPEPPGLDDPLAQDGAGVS

On to `N#Cc1c(N)nc(SCc2ncc[nH]2)c(C#N)c1-c1ccc(OCC2CC2)cc1`, for which the Selectivity Index was found to be 25 in [1], 50 in [2] and 80 in [7]. In test [3], the Efficacy was 70%. Also, the inhibitory constant (Ki) (as a rule, the equilibrium dissociation constant of an inhibitor or competing ligand from its target) worked out at 235 nM in test [4], 764 nM in test [5] and 474 nM in [8]. Further, the EC50 (commonly the concentration needed to bring the measured effect to its halfway point) in test [6] is 9.5 nM.

Consider `CCOc1ccc(-c2c(C#N)c(N)nc(SCC(=O)NC)c2C#N)cc1`, for which the inhibition (commonly how much of the control response was suppressed) in [9] turned out to be 8%. Also, the Efficacy in test [3] turned out to be 48%. Besides, the inhibitory constant (Ki) is 104 nM in test [4] and 834 nM in [8]. Besides, the concentration giving a half-maximal response (EC50) in test [6] stood at 211 nM.

Regarding `CC(=O)Nc1ccc(-c2c(C#N)c(N)nc(SCC(N)=O)c2C#N)cc1`, in test [3], the Efficacy worked out at 92%. Further, the inhibition in [10] was 17%. Besides, the inhibition constant Ki in [5] was found to be 572 nM; in test [8] it was 742 nM. Also, the EC50 in test [6] amounted to 164 nM.

Take `CCOc1ccc(-c2c(C#N)c(N)nc(SCc3ncc[nH]3)c2C#N)cc1`: the Efficacy in test [3] came to 62%. Also, the Ki amounted to 8.2 nM in test [4], 221 nM in test [5] and 85 nM in [8]. Also, in test [6], the concentration giving a half-maximal response (EC50) turned out to be 11.7 nM.

These data come from ChEMBL document CHEMBL4196073, “The aminopyridine-3,5-dicarbonitrile core for the design of new non-nucleoside-like agonists of the human adenosine A2B receptor” (Eur J Med Chem, 2018).
